Source: ChEMBL document CHEMBL1123542, “Alpha-adrenoreceptor reagents. 4. Resolution of some potent selective prejunctional alpha 2-adrenoreceptor antagonists” (J Med Chem, 1986)

Columns and labels:
[1] = molecular target: T1, Adrenergic receptor alpha-2 (Rattus norvegicus, UniProt P22086+P19328+P22909); test: Displacement of [3H]idazoxan from alpha-2 adrenergic receptor from rat brain cerebral cortex.; format: tissue-based
T1 sequence (P22086 whole entry): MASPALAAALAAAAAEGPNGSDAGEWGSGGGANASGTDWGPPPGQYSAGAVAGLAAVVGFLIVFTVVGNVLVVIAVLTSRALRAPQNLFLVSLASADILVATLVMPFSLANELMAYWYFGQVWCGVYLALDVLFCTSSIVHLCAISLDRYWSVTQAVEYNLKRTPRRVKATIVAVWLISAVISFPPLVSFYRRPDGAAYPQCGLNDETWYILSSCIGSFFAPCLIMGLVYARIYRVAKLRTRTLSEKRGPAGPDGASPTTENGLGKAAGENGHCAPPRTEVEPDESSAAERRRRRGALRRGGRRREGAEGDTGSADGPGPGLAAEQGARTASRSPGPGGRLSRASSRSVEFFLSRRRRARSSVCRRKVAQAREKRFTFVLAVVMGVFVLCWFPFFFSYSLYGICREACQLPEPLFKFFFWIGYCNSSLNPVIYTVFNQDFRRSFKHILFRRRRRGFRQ
T1 sequence (P19328 whole entry): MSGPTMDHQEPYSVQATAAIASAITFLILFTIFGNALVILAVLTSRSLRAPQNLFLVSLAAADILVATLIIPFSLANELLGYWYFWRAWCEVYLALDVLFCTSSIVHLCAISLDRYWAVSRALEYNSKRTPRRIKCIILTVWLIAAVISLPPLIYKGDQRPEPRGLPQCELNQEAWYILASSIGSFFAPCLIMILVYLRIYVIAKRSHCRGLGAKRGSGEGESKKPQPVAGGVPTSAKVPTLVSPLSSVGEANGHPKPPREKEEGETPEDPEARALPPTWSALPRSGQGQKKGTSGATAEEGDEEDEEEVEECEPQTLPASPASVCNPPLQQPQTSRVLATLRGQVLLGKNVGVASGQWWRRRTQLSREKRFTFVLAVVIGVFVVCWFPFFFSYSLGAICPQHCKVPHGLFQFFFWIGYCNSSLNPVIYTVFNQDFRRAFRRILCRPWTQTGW
T1 sequence (P22909 whole entry): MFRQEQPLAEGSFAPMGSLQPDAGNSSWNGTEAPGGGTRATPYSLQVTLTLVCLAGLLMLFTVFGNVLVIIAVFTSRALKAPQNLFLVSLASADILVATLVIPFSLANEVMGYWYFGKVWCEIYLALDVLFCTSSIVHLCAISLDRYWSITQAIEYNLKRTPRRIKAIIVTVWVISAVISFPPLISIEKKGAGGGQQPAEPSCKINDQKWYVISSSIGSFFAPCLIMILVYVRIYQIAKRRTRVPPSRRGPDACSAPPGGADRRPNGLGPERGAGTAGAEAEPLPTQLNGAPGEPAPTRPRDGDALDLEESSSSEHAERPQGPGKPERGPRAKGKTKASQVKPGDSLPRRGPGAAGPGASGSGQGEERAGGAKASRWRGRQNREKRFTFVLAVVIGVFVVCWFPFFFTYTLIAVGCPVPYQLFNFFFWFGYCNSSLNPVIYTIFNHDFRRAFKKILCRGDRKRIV
Method in brief: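 Rat cerebral cortical membranes. Ki (nM) from displacement of saturable [3H]idazoxan binding at α2 sites.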

[2] = tested on: Rattus norvegicus; test: Compound was evaluated in vivo for the reversal of maximal inhibitory effect of clonidine at 100 ug/kg(iv) in pithed rat vas deferens preparation; format: functional
[3] = molecular target: T2, Adrenergic receptor alpha-1 (Rattus norvegicus, UniProt P15823+P23944+P43140); test: Displacement of [3H]prazosin from alpha-1 adrenergic receptor from rat brain cerebral cortex; format: tissue-based
T2 sequence (P15823 whole entry): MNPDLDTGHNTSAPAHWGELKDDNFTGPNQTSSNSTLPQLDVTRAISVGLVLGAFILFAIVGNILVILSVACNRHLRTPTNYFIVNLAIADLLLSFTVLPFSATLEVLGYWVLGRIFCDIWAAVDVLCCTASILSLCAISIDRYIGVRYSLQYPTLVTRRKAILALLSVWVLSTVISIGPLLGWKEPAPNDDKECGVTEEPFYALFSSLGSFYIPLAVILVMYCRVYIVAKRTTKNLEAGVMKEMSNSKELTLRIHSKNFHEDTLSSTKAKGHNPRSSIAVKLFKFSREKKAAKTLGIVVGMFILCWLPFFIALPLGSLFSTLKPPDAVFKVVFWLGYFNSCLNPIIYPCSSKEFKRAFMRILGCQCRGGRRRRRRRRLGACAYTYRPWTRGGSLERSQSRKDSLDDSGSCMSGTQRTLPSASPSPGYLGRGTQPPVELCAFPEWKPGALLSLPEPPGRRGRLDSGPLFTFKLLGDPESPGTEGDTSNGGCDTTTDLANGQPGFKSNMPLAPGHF
T2 sequence (P23944 whole entry): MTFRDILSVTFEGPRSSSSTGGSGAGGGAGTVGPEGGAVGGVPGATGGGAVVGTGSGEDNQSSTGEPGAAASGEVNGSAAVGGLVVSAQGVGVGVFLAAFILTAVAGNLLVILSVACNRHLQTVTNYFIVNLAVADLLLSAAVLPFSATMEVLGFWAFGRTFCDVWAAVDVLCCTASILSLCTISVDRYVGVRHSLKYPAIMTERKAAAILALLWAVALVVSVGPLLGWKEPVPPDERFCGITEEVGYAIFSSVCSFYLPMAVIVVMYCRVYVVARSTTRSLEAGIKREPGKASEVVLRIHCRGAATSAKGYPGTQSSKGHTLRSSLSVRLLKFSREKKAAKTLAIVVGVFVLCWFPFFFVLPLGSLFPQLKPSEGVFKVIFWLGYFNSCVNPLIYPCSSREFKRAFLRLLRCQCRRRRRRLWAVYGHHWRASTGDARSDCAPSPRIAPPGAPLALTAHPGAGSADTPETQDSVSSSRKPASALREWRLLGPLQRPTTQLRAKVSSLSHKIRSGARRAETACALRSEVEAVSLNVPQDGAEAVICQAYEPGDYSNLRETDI
T2 sequence (P43140 whole entry): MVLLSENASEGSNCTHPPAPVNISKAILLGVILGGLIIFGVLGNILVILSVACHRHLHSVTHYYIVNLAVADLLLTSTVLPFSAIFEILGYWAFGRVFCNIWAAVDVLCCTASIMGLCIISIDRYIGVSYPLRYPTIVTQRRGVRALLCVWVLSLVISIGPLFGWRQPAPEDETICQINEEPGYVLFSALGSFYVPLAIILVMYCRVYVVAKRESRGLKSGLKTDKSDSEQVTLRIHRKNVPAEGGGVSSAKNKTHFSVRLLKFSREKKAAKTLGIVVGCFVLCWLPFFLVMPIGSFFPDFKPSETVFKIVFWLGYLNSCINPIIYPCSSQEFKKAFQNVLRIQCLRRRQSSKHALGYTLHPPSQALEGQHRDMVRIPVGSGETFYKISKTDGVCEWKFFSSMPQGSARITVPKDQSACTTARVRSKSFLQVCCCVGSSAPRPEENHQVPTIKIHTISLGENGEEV
Method in brief: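 Rat cerebral cortical membranes. Ki (nM) from displacement of saturable [3H]prazosin binding at α1 sites.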

[4] = tested on: Alpha-1 adrenergic receptor (Rattus norvegicus); test: Compound was evaluated for its ability to antagonise the inhibitory activity of phenylephrine, relative to idazoxan at postjunctional alpha-1 adrenergic receptor in rat anococcygeus.
[5] = tested on: Alpha-2 adrenergic receptor (Rattus norvegicus); test: Compound was evaluated for its ability to antagonise the inhibitory activity of clonidine, relative to idazoxan at prejunctional alpha-2 adrenergic receptor in rat vas deferens.
[6] = molecular target: T3, Adrenergic receptor alpha-1 (Rattus norvegicus) (UniProt P15823+P23944+P43140); test: Compound was evaluated for the antagonist potency at postjunctional alpha-1 adrenergic receptor in pithed rat diastolic bp test; format: functional
Method in brief: (§1)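 Pithed rats; iv dose (μg/kg) giving a 2-fold shift (DR2) of the cirazoline dose-response curve on diastolic blood pressure. Separate groups, n = 6 minimum.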

[7] = molecular target: T4, Adenosine receptor A1 (Rattus norvegicus) (UniProt P25099); test: Compound was evaluated for its ability to antagonise the inhibitory activity of phenylephrine, relative to idazoxan at postjunctional alpha-1 adrenergic receptor in rat anococcygeus; format: functional
T4 sequence (whole entry): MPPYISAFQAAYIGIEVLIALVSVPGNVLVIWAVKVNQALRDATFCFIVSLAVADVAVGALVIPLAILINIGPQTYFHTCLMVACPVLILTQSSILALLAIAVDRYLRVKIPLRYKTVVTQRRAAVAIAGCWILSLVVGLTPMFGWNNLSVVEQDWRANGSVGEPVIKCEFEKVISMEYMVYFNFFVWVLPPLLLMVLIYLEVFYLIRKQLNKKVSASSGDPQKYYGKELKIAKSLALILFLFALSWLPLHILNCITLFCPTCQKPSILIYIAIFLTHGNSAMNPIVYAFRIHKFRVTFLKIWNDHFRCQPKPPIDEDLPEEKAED

[8] = molecular target: T3, Adrenergic receptor alpha-1 (Rattus norvegicus); test: Compound was evaluated for the antagonist potency at postjunctional alpha-1 adrenergic receptor in pithed rat diastolic bp test,; format: functional; method in brief: as §1
[9] = molecular target: Adenosine A2 receptor (Rattus norvegicus) (UniProt P29276+P30543); test: Compound was evaluated for its ability to antagonise the inhibitory activity of clonidine, relative to idazoxan at prejunctional alpha-2 adrenergic receptor in rat vas deferens; format: functional, tissue-based

Row | Ki [1] [nM] | Ki [3] [nM] | SMILES | AD50 [2] [mg/kg] | also measured
1 | 0.36 | 27 | COC1(C2=NCCN2)COc2ccccc2O1 (single isomer, unassigned; (+)) [listing 1 of 2 here] | 0.00225 | 
2 | 256 | 6763 | COC1(C2=NCCN2)COc2ccccc2O1 (single isomer, unassigned; (-)) [listing 1 of 2 here] | 0.786 | 
3 | 0.8 | 66 | COC1(C2=NCCN2)COc2ccccc2O1 (stereo in doubt; 4) [listing 1 of 2 here] | 0.00268 | 
4 | 8 | 1473 | C=C(C)C1(C2=NCCN2)COc2ccccc2O1 (stereo in doubt; 12) [listing 1 of 2 here] | 0.0539 | 

The next lines start with the compound.

Row | SMILES | Ki [1] [nM] | Ki [3] [nM] | AD50 [2] [mg/kg] | also measured
5 | C=C(C)C1(C2=NCCN2)COc2ccccc2O1 (single isomer, unassigned; (+)) [listing 1 of 2 here] | 8734 | 46439 | >14.444 | 
6 | CC1(C2=NCCN2)COc2ccccc2O1 (single isomer, unassigned; (+)) [listing 1 of 2 here] | 2.4 | 285 | 0.0258 | 
7 | C=C(C)C1(C2=NCCN2)COc2ccccc2O1 (single isomer, unassigned; (+)) [listing 2 of 2 here] |  |  |  | Antagonist potency [4]: 0.03; Antagonist potency [5]: 0.0003
8 | CC1(C2=NCCN2)COc2ccccc2O1 (single isomer, unassigned; (+)) [listing 2 of 2 here] |  |  |  | Antagonist potency [4]: 0.09; Antagonist potency [5]: 1.3
9 | COC1(C2=NCCN2)COc2ccccc2O1 (single isomer, unassigned; (+)) [listing 2 of 2 here] |  |  |  | Antagonist potency [6]: 58.9
10 | CC1(C2=NCCN2)COc2ccccc2O1 (single isomer, unassigned; (-)) [listing 1 of 2 here] | 487 | 13329 | 2.567 | 
11 | CC1(C2=NCCN2)COc2ccccc2O1 (single isomer, unassigned; (-)) [listing 2 of 2 here] |  |  |  | Antagonist potency [7]: < 0.023; Antagonist potency [5]: 0.005
12 | COC1(C2=NCCN2)COc2ccccc2O1 (single isomer, unassigned; (-)) [listing 2 of 2 here] |  |  |  | Antagonist potency [8]: 12800
13 | COC1(C2=NCCN2)COc2ccccc2O1 (stereo in doubt; 4) [listing 2 of 2 here] |  |  |  | Antagonist potency [6]: 176
14 | CC1(C2=NCCN2)COc2ccccc2O1 (stereo in doubt; 7) [listing 1 of 2 here] | 4.4 | 449 | 0.0527 | 
15 | CC1(C2=NCCN2)COc2ccccc2O1 (stereo in doubt; 7) [listing 2 of 2 here] |  |  |  | Antagonist potency [4]: 0.28; Antagonist potency [9]: 0.67
16 | C=C(C)C1(C2=NCCN2)COc2ccccc2O1 (stereo in doubt; 10) [listing 1 of 2 here] | 16.3 | 1794 | 0.0712 | 
17 | C=C(C)C1(C2=NCCN2)COc2ccccc2O1 (stereo in doubt; 10) [listing 2 of 2 here] |  |  |  | Antagonist potency [4]: 0.07; Antagonist potency [5]: 0.4
18 | C=C(C)C1(C2=NCCN2)COc2ccccc2O1 (stereo in doubt; 12) [listing 2 of 2 here] |  |  |  | Antagonist potency [4]: 0.6; Antagonist potency [5]: 0.8
